Reference: ChEMBL document CHEMBL4033792, “Structure-Activity Relationship in Monosaccharide-Based Toll-Like Receptor 4 (TLR4) Antagonists” (J Med Chem, 2018)
The source made the active and inactive calls. The calls are words filed in the database; no cut-off is given here.

Columns and labels:
[1] = Cytotoxicity against HEK-Blue cells assessed as reduction in cell viability at 10 uM after overnight incubation by MTT assay; assay type: cell-based; details: human
Summary of the method: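 MTT viability assay in HEK-Blue hTLR4 cells seeded at 4 × 10^4/well in phenol red-free DMEM and incubated overnight. Cells then treated overnight with the highest compound concentration used in the activity assays (10 μM). MTT (5 mg/mL in PBS) added for 3 h; formazan dissolved in 0.1 N HCl/2-propanol; absorbance 570 nm. Normalized to untreated (PBS) control; mean ± SEM of three independent experiments.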

[2] = target: Toll-like receptor 4 (Mus musculus) (UniProt Q9QUK6); experiment: Antagonist activity at TLR4 in mouse RAW blue cells assessed as inhibition of LPS-induced NF-kappaB activation-mediated SEAP production preincubated for 30 mins followed by LPS addition measured after 16 hrs by NF-kappaB reporter gene assay
THP-1 [3] = experiment: Cytotoxicity against human THP1 cells assessed as reduction in cell viability up to 10 uM after 24 hrs in absence of LPS by MTT asssay; assay type: cell-based; details: thp-1, 24 h
Summary of the method: (§1)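 THP-1 monocytes in RPMI with 10% heat-inactivated FBS, used at 0.5 × 10^6 cells/mL. Cells exposed to compounds at 0–10 μM, with or without LPS (100 ng/mL), for up to 24 h. Viability read by MTT assay.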

THP-1 [4] = experiment: Cytotoxicity against human THP1 cells assessed as reduction in cell viability up to 10 uM after 24 hrs in presence of LPS by MTT asssay; assay type: cell-based; details: thp-1, 24 h; summary of the method: as §1
Toll-like receptor 4 = Toll-like receptor 4 (Homo sapiens, UniProt O00206); experiment: Antagonist activity at human TLR4 expressed in HEK blue cells assessed as inhibition of LPS-induced NF-kappaB activation-mediated SEAP production preincubated for 30 mins followed by LPS addition measured after overnight incubation in absence of light by NF-kappaB reporter gene assay; assay type: cell-based
Summary of the method: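 HEK-Blue hTLR4 cells (stably expressing hTLR4, hMD-2, hCD14 and an NF-κB/AP-1-driven SEAP reporter) seeded at 4 × 10^4/well, incubated overnight at 37 °C. Compound (in water or DMSO–H2O 1:1) added 30 min before 100 ng/mL E. coli O55:B5 LPS, then overnight incubation. Supernatant SEAP read with pNPP, 2–4 h in the dark at room temperature, OD 405 nm. Normalized to LPS alone; four-parameter logistic fit for IC50; ≥3 independent experiments.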

[5] = target: Toll-like receptor 4 (Mus musculus) (UniProt Q9QUK6); experiment: Agonist activity at TLR4 in mouse RAW blue cells assessed as increase in NF-kappaB activation-mediated SEAP production up to 10 uM measured after 20 hrs by SEAP reporter gene assay
[6] = target: Toll-like receptor 4 (Mus musculus) (UniProt Q9QUK6); experiment: Antagonist activity at TLR4 in mouse RAW blue cells assessed as inhibition of LPS-induced NF-kappaB activation-mediated SEAP production up to 10 uM preincubated for 30 mins followed by LPS addition measured after 16 hrs by NF-kappaB reporter gene assay

Toll-like receptor 4, sequence (O00206 whole entry): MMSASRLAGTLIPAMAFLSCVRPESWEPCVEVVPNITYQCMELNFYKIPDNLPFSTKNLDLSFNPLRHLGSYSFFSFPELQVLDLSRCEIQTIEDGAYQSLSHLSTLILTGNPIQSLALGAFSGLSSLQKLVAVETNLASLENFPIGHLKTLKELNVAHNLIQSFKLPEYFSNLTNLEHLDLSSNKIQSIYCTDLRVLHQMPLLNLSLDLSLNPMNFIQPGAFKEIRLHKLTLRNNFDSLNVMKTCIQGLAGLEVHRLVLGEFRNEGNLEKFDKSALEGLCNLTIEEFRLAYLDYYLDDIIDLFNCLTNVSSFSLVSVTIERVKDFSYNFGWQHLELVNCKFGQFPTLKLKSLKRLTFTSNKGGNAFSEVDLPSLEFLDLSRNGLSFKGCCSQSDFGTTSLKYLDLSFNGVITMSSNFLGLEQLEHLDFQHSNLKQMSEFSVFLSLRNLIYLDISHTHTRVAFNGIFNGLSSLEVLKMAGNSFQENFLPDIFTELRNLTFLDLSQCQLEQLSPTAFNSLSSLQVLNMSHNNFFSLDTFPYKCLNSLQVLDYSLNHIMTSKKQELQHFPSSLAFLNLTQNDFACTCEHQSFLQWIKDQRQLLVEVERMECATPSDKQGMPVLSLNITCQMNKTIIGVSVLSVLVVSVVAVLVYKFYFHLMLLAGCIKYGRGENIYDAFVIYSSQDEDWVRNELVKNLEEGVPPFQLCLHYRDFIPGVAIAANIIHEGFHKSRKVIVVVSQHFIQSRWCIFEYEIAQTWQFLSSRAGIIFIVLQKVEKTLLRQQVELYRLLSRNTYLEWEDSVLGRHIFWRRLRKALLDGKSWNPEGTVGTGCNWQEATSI
Toll-like receptor 4 (Mus musculus), sequence (Q9QUK6 whole entry, looked up): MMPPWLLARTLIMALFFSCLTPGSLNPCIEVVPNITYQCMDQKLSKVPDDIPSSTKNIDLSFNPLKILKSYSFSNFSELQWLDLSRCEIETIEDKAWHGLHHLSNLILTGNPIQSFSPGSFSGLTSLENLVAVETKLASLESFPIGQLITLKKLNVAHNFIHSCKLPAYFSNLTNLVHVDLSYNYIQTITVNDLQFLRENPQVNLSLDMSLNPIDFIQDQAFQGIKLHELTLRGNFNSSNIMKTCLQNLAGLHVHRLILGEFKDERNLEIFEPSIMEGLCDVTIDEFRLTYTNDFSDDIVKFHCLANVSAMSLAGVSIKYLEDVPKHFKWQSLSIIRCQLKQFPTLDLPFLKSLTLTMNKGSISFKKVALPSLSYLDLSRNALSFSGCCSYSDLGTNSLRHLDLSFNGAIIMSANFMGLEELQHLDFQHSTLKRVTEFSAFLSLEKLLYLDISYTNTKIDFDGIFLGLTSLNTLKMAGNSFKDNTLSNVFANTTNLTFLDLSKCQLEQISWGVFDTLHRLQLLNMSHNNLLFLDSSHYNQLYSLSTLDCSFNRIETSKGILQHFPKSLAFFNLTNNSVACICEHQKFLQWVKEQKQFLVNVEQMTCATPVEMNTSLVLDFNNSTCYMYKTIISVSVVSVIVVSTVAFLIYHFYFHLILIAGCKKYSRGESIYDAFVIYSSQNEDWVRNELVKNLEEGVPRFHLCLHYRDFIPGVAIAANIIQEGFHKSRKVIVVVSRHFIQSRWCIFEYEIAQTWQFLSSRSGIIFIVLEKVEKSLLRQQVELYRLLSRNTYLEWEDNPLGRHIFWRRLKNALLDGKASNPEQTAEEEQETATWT

| SMILES | Activity [1] | IC50 [2] | Activity (THP-1 [3]) | Activity (THP-1 [4]) | IC50 (Toll-like receptor 4) | inhibition (Toll-like receptor 4) | Activity [5] | inhibition [6] |
| --- | --- | --- | --- | --- | --- | --- | --- | --- |
| CCCCCCCCCCCC(=O)N[C@H]1[C@@H](OP(=O)([O-])O)O[C@H](CO)[C@@H](OP(=O)([O-])O)[C@@H]1OC(=O)CCCCCCCCCCC.[Na+].[Na+] | Non-Toxic | 1.7 µM | Non-Toxic | Non-Toxic | 0.63 µM | Dose-dependent effect | Not Active | – |
| CCCCCCCCCCCCCC(=O)N[C@H]1[C@@H](OP(=O)(O)O)O[C@H](CO)[C@@H](OP(=O)(O)O)[C@@H]1OC(=O)CCCCCCCCCCCCC | – | 7.7 µM | Non-Toxic | Non-Toxic | 2 µM | Dose-dependent effect | Not Active | – |
| CCCCCCCCCC(=O)N[C@H]1[C@@H](OP(=O)([O-])O)O[C@H](CO)[C@@H](OP(=O)([O-])O)[C@@H]1OC(=O)CCCCCCCCC.[Na+].[Na+] | Non-Toxic | 42 µM | Non-Toxic | Non-Toxic | 5.45 µM | Dose-dependent effect | Not Active | – |
| CCCCCCCCCCCCCCCC(=O)N[C@H]1[C@@H](OP(=O)([O-])O)O[C@H](CO)[C@@H](OP(=O)([O-])O)[C@@H]1OC(=O)CCCCCCCCCCCCCCC.[Na+].[Na+] | Non-Toxic | – | Non-Toxic | Non-Toxic | – | – | Not Active | inactive |
